Test results published in ChEMBL document CHEMBL1140069, “In vitro antifungal activity of polyfunctionalized 2-(hetero)arylquinolines prepared through imino Diels-Alder reactions” (2008).
In brackets after ≈: the same amount, converted by molar mass.

Key:
Type in all cases: functional
[1] = tested on: Trichophyton mentagrophytes; assay: Antifungal activity against Trichophyton mentagrophytes ATCC 9972 after 48 hrs by broth microdilution technique; conditions: ATCC 9972, 48 h
Procedure, shortened: (§1)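 CLSI broth microdilution: M-27 A2 for yeasts and M-38 A for filamentous fungi. Medium is RPMI-1640 buffered to pH 7.0 with MOPS. Compound is diluted twofold from 250 to 0.98, final DMSO ≤2%. Inoculum is 1–5 × 10³ CFU/mL. Plates are incubated at 35 °C in a moist, dark chamber and read visually at 48 h. MIC100 is the lowest concentration giving total growth inhibition versus drug-free control.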

Candida albicans = assay: Antifungal activity against Candida albicans ATCC 10231 after 48 hrs by broth microdilution technique; conditions: ATCC 10231, 48 h; procedure, shortened: as §1
Aspergillus flavus = assay: Antifungal activity against Aspergillus flavus ATCC 9170 after 48 hrs by broth microdilution technique; conditions: ATCC 9170, 48 h; procedure, shortened: as §1
Saccharomyces cerevisiae = assay: Antifungal activity against Saccharomyces cerevisiae ATCC 9763 after 48 hrs by broth microdilution technique; conditions: ATCC 9763, 48 h; procedure, shortened: as §1
Trichophyton rubrum = assay: Antifungal activity against Trichophyton rubrum C110 after 48 hrs by broth microdilution technique; conditions: read-out: MIC; procedure, shortened: as §1
Aspergillus fumigatus = assay: Antifungal activity against Aspergillus fumigatus ATTC 26934 after 48 hrs by broth microdilution technique; procedure, shortened: as §1
Cryptococcus neoformans = assay: Antifungal activity against Cryptococcus neoformans ATCC 32264 after 48 hrs by broth microdilution technique; conditions: ATCC 32264, 48 h; procedure, shortened: as §1
Nannizzia gypsea = assay: Antifungal activity against Microsporum gypseum C115 after 48 hrs by broth microdilution technique; procedure, shortened: as §1
Aspergillus niger = assay: Antifungal activity against Aspergillus niger ATCC 9029 after 48 hrs by broth microdilution technique; conditions: ATCC 9029, 48 h; procedure, shortened: as §1

Row | SMILES | MIC [1] [µg/mL] | MIC (Candida albicans) [µg/mL] | MIC (Aspergillus flavus) [µg/mL] | MIC (Saccharomyces cerevisiae) [µg/mL] | MIC (Trichophyton rubrum) [µg/mL] | MIC (Aspergillus fumigatus) [µg/mL] | MIC (Cryptococcus neoformans) [µg/mL] | MIC (Nannizzia gypsea) [µg/mL] | MIC (Aspergillus niger) [µg/mL]
1 | Cc1ccc([N+](=O)[O-])c2c(C)cc(-c3ccncc3)nc12 | > 250 | > 250 | > 250 | > 250 | > 250 | > 250 | > 250 | > 250 | > 250
2 | COc1ccc2nc(-c3ccc4c(c3)OCO4)ccc2c1 | > 250 | > 250 | > 250 | > 250 | > 250 | > 250 | > 250 | > 250 | > 250
3 | Clc1ccc2nc(-c3ccco3)ccc2c1 | > 250 | > 250 | > 250 | > 250 | > 250 | > 250 | > 250 | > 250 | > 250
4 | O=[N+]([O-])c1cccc(-c2ccc3cc(F)ccc3n2)c1 | > 250 | > 250 | > 250 | > 250 | > 250 | > 250 | > 250 | > 250 | > 250
5 | Cc1cc(-c2ccncc2)nc2c(C(C)C)ccc([N+](=O)[O-])c12 | > 250 | > 250 | > 250 | > 250 | > 250 | > 250 | > 250 | > 250 | > 250
6 | Cc1cc(-c2cccnc2)nc2ccc(Br)cc12 | 12.5 (≈ 41.8 µM) | > 250 | > 250 | > 250 | 12.5 (≈ 41.8 µM) | > 250 | 250 (≈ 836 µM) | 12.5 (≈ 41.8 µM) | > 250
7 | CCc1cccc2c(C)cc(-c3ccncc3)nc12 | > 250 | > 250 | > 250 | > 250 | > 250 | > 250 | > 250 | > 250 | > 250
8 | Clc1ccc2nc(-c3cccs3)ccc2c1 | > 250 | > 250 | > 250 | > 250 | > 250 | > 250 | > 250 | > 250 | > 250
9 | COc1ccc2nc(-c3cccs3)ccc2c1 | > 250 | > 250 | > 250 | > 250 | > 250 | > 250 | > 250 | > 250 | > 250
10 | Cc1ccc2nc(-c3ccc4c(c3)OCO4)ccc2c1 | > 250 | > 250 | > 250 | > 250 | > 250 | > 250 | > 250 | > 250 | > 250
11 | COc1ccc2nc(-c3ccco3)ccc2c1 | 125 (≈ 555 µM) | > 250 | > 250 | > 250 | 125 (≈ 555 µM) | > 250 | > 250 | 125 (≈ 555 µM) | > 250
12 | COc1cc(OC)c2nc(-c3ccc4c(c3)OCO4)ccc2c1 | > 250 | > 250 | > 250 | > 250 | > 250 | > 250 | > 250 | > 250 | > 250

More lines, now with the values ahead:

Row | MIC [1] [µg/mL] | MIC (Candida albicans) [µg/mL] | MIC (Aspergillus flavus) [µg/mL] | MIC (Saccharomyces cerevisiae) [µg/mL] | MIC (Trichophyton rubrum) [µg/mL] | MIC (Aspergillus fumigatus) [µg/mL] | MIC (Cryptococcus neoformans) [µg/mL] | MIC (Nannizzia gypsea) [µg/mL] | MIC (Aspergillus niger) [µg/mL] | SMILES
13 | 125 (≈ 491 µM) | > 250 | > 250 | > 250 | 125 (≈ 491 µM) | > 250 | > 250 | 125 (≈ 491 µM) | > 250 | Nc1cccc(-c2ccc3cc(Cl)ccc3n2)c1
14 | > 250 | > 250 | > 250 | > 250 | > 250 | > 250 | > 250 | > 250 | > 250 | CCc1ccc2ccc(-c3ccc4c(c3)OCO4)nc2c1
15 | 250 (≈ 1120 µM) | > 250 | > 250 | > 250 | 250 (≈ 1120 µM) | > 250 | > 250 | 250 (≈ 1120 µM) | > 250 | Fc1ccc2nc(-c3ccccc3)ccc2c1
16 | > 250 | > 250 | > 250 | > 250 | > 250 | > 250 | > 250 | > 250 | > 250 | O=[N+]([O-])c1cccc(-c2ccc3cc(Cl)ccc3n2)c1
17 | 12.5 (≈ 57 µM) | > 250 | > 250 | > 250 | 25 (≈ 114 µM) | > 250 | 250 (≈ 1140 µM) | 12.5 (≈ 57 µM) | > 250 | Cc1cc(-c2ccccc2)nc2ccccc12
18 | 250 (≈ 1140 µM) | > 250 | > 250 | > 250 | 250 (≈ 1140 µM) | > 250 | 250 (≈ 1140 µM) | 250 (≈ 1140 µM) | > 250 | Cc1ccc2nc(-c3ccccc3)ccc2c1
19 | 250 (≈ 1070 µM) | > 250 | > 250 | > 250 | 250 (≈ 1070 µM) | > 250 | > 250 | 250 (≈ 1070 µM) | > 250 | CCc1ccc2nc(-c3ccccc3)ccc2c1
20 | > 250 | > 250 | > 250 | > 250 | > 250 | > 250 | > 250 | > 250 | > 250 | O=[N+]([O-])c1ccc2nc(-c3ccccc3)ccc2c1
21 | > 250 | > 250 | > 250 | > 250 | > 250 | > 250 | > 250 | > 250 | > 250 | CCc1ccc2nc(-c3cccc([N+](=O)[O-])c3)ccc2c1
22 | > 250 | > 250 | > 250 | > 250 | > 250 | > 250 | > 250 | > 250 | > 250 | Cc1cc(C)c2ccc(-c3ccccc3)nc2c1
23 | > 250 | > 250 | > 250 | > 250 | > 250 | > 250 | > 250 | > 250 | > 250 | c1ccc2nc(-c3ccc4c(c3)OCO4)ccc2c1
24 | > 250 | > 250 | > 250 | > 250 | > 250 | > 250 | > 250 | > 250 | > 250 | Clc1ccc2nc(-c3ccccc3)ccc2c1
25 | 250 (≈ 1130 µM) | > 250 | > 250 | > 250 | 125 (≈ 565 µM) | > 250 | > 250 | 125 (≈ 565 µM) | > 250 | Oc1ccc2nc(-c3ccccc3)ccc2c1
26 | 250 (≈ 1000 µM) | > 250 | > 250 | > 250 | 250 (≈ 1000 µM) | > 250 | 125 (≈ 501 µM) | 250 (≈ 1000 µM) | > 250 | c1ccc(-c2ccc3cc4c(cc3n2)OCO4)cc1
